# Only some compounds are listed: those with a hit (about 9.4% of all), similar ones and a draw of the others.
# Beta apoptosis: beta cell apoptosis inhibition; INS-1E cytokine-induced death, ATP luminescence, 48 h; percent of positive-control rescue, neutral wells zero; protection from apoptosis, % (concentration not given with the values); 0.8% of 300,000 active; AID 435005;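 active means Every replicate reaches about 75%, or at least half do and their mean reaches it too, limit read from the data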;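 further: 0% = cytokine-treated negative control wells and 100% = positive control rescue; higher means more ATP so stronger rescue from cytokine killing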
# SKKanGAS inh: SKKanGAS growth inhibition | S. pyogenes SKKanGAS, kanamycin growth, BacTiter-Glo, 6 h | inhibition, % at 7.5 µM | 1.3% of 300,000 active;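 active means mean replicate score, as percent of positive control median, at least 50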;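 further: strain carries kanamycin resistance gene driven by streptokinase promoter and grows in 40 µg/ml kanamycin; loss of luminescence reflects streptokinase promoter inhibition or plain growth inhibition; 0% = median of DMSO wells and 100% = positive control at its reference dose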
# CSC inhib: blocks cancer stem cells | cancer stem cell-like cells viability, luminescence | inhibition, % at 7.5 µM | 1.1% of 300,000 active | AID 2717; in the data active means inhibition above about 75%; tested in HMLE shEcad cells
# Lmaj promast: inhibitors of Leishmania major promastigote growth; Leishmania major promastigotes, resazurin fluorescence viability; inhibition, % at 10 µM; 9% of 200,000 active; in the data active means inhibition above about 50%;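 further: promastigotes grown with compound for 44 hours at 28 °C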
# T cruzi inh: blocks replication of Trypanosoma cruzi | T. cruzi beta-gal in NIH3T3, luminescence, 90 h | inhibition, % (no concentration beside the values) | 1.4% of 300,000 active | AID 1885;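 active means mean inhibition across valid replicates above about 55%, limit read from the data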;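 further: signal also drops with host cell toxicity which is not excluded here; 0% = plate median of DMSO wells and 100% = zero luminescence signal; higher percent means less beta-gal luminescence so fewer parasites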
#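 System: Mouse NIH/3T3 fibroblasts infected with β-gal-expressing T. cruzi Tulahuen C4 | Quantity: NIH/3T3 cells, 5,000 per well | Reagent: 5000 reporter trypomastigotes per well | Dosing: Compound pinned at 50 nL/well, DMSO | Schedule: 3 h host attachment, then at least 90 h co-culture | Detection: GalScreen luminescence, 60 min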
# Mdm2-MdmX inh: human Mdm2/MdmX binding inhibition; SaOS-2 split-luciferase Mdm2/MdmX complementation, luminescence; inhibition, % at 8 µM; 3% of 330,000 active; AID 485346;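 active means inhibition of at least 50% at 8 µM in the primary screen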
# Target sequence (O15151 whole entry, looked up): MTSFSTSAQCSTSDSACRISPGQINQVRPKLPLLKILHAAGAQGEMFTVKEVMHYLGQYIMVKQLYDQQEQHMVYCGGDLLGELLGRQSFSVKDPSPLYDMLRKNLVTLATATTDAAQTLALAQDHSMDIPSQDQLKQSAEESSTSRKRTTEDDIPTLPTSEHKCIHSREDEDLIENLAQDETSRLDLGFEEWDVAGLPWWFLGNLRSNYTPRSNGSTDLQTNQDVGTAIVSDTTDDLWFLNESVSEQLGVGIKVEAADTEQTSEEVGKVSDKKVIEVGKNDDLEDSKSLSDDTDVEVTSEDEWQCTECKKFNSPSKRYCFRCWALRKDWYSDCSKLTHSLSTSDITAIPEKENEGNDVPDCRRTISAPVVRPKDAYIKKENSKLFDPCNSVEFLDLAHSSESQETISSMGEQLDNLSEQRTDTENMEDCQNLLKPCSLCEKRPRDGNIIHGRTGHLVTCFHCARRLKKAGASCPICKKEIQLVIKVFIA
# Target sequence (Q00987 whole entry, looked up): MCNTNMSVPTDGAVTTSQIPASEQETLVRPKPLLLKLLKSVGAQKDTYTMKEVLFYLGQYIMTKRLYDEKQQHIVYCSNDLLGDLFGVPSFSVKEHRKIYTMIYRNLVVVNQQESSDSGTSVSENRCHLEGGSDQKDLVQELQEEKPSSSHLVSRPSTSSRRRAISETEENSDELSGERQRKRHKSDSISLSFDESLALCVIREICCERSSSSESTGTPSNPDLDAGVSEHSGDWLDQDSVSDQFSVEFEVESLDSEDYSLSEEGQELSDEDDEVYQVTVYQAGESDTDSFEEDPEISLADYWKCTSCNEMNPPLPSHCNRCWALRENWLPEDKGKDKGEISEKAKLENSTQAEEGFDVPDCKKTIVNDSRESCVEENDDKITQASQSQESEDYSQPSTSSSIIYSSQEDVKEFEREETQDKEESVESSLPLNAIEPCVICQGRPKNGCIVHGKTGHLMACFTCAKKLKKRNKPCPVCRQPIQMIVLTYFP
# Mdm2-MdmX conf: confirmation of human Mdm2/MdmX interaction inhibitors | 55% of 10,000 active | inhibition, % at 8 µM | Mdm2-MdmX binding, luminescent assay | shares compounds with Mdm2-MdmX inh; in the data active means inhibition above about 40%
# Full FLuc ctr: inhibits full-length luciferase, flagging false Mdm2/MdmX hits | shares compounds with Mdm2-MdmX inh | SaOS-2 full-length luciferase counterscreen, luminescence | inhibition, % at 8 µM | 77% of 6,200 active;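 active means mean inhibition at 8 µM reaching about 37%, which flags the compound as non-specific, limit read from the data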;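 further: p53-null SaOS-2 cells with luciferase driven by a doxycycline-inducible promoter; compound on cells about two nights before reading with doxycycline added after day one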
# The depositor's hits bear a star; ? = inconclusive; nt = not tested or not shown; + = active, no number; ! = not active in a repeat.
SMILES,Beta apoptosis,SKKanGAS inh,CSC inhib,Lmaj promast,T cruzi inh,Mdm2-MdmX inh,Mdm2-MdmX conf,Full FLuc ctr
COc1c(C)cc(C(=O)C2CCCN(C(=O)C3=C(C)OCCO3)C2)cc1C (centres undefined),-3,1,-11,4,11,9,nt,nt
O=C1N(c2ccccc2C(F)(F)F)O[C@]1(c1ccccc1)C1CCCC1,0,nt,5,nt,nt,79*,53*,50*
COc1ccccc1C(=O)/C=C/c1ccc(N2CCCCC2)c([N+](=O)[O-])c1,nt,-5,nt,98*,26,99*,37,70*
C=CCn1c(SCc2ccc(C#N)cc2)nnc1-c1ccccc1,-3,-13,-9,-2,-12,-28,nt,nt
COc1ccc(-c2nn(-c3ccccc3)cc2/C=N/NC(=O)c2ccc(Br)o2)cc1,nt,27,24,16,21,68*,-38,nt
COc1ccc(Nc2oc(COc3cccc(C)c3)nc2C#N)cc1,5,28,-8,2,26,63*,48*,90*
COc1cccc(/C=C2\SC(=O)N(CCC(=O)N3CCCCC3CCO)C2=O)c1 (centres undefined),-6,-8,18,nt,4,15,nt,nt
Cc1cccc(NS(=O)(=O)c2ccc3c(c2)NC(=O)CO3)c1C,-5,2,-8,nt,2,10,nt,nt
CN1/C(=C/C(=O)CSc2ccccc2C(=O)O)C(C)(C)c2ccccc21,42,8,-12,nt,3,12,nt,nt
c1ccc(SCCCCN2CCOCC2)cc1,-3,-6,5,nt,18,6,nt,nt
Oc1ccccc1C1CC(c2cccs2)=NC(c2ccc(Cl)cc2)N1 (centres undefined),39,13,-4,49,-6,85*,86*,28
O=C(/C=C/c1ccc2c(c1)OCO2)Nc1nncs1,nt,8,57,nt,3,-24,nt,nt
O=C(CN1C(=O)c2ccccc2S1(=O)=O)c1ccc(F)cc1,-6,2,9,nt,-10,83*,68*,81*
CC(=O)OC(C)(C)/C=C/C(=O)[C@](C)(O)C1[C@H](O)C[C@@]2(C)C3CC=C4C(C=C(O[C@@H]5O[C@H](CO)[C@@H](O)[C@H](O)[C@H]5O)C(=O)C4(C)C)[C@]3(C)C(=O)C[C@]12C (some centres undefined),34,nt,10,nt,nt,96*,-8,nt
COc1ccc(-n2cc(-c3ccccc3)c3c(N4CCN(CCO)CC4)ncnc32)cc1,2,-3,-4,26,32,51*,16,nt
CCS(=O)(=O)Nc1cccc(C2=NN(S(=O)(=O)CC)C(c3cccs3)C2)c1 (centres undefined),nt,-4,-19,nt,7,3,nt,nt
O=c1c(/C=N\NS(=O)(=O)c2ccccc2)coc2ccc(Cl)cc12,-4,9,0,nt,-7,16,nt,nt
CC(=O)c1c(C)[nH]c(C(=O)Nc2cc(S(=O)(=O)N3CCCCC3)ccc2C)c1C,-5,nt,nt,nt,nt,22,nt,nt
CCOC(=O)CN(C(=O)COc1nc(-c2ccccc2)cc(C)c1C#N)c1ccccc1C,-3,10,21,nt,29,40,nt,nt
Cc1cccc2cc(CN(Cc3cccnc3)C(=S)NCCCN(C)C)c(=O)[nH]c12,0,4,-5,-7,-17,-14,nt,nt
CCc1ccc2oc(C(=O)N3CCN(c4ccccc4OC)CC3)cc(=O)c2c1,2,3,70,nt,1,60*,50*,40*
C[C@@]12C(=O)N(c3ccc(Cl)cc3)C(=O)N1[C@@H]1c3ccccc3OC[C@@H]1[C@H]2c1ccccc1,-4,nt,0,nt,nt,6,nt,nt
O=C(NC(=S)Nc1nc(-c2ccc([N+](=O)[O-])cc2)cs1)c1ccco1,20,-4,5,nt,-1,55*,28,nt
COc1ccc(S(=O)(=O)N2CCN(C(=O)c3cc(C)on3)CC2)cc1,0,nt,nt,nt,nt,-8,nt,nt
Cc1cc2oc3cc(NCCC4CCCN4C)ccc3c(=O)c2cc1C (centres undefined),11,1,103*,nt,39,82*,-31,nt
SMILES,Beta apoptosis,SKKanGAS inh,CSC inhib,Lmaj promast,T cruzi inh,Mdm2-MdmX inh,Mdm2-MdmX conf,Full FLuc ctr
Cc1ccnc(N2C(=O)c3ccccc3C2=O)c1,-14,-1,-7,nt,-1,-17,nt,nt
O=C(O)c1cccc(COc2ccc(CO)cc2Cl)c1,-6,-7,48,nt,-11,90*,88*,5
Cc1nn(-c2ccccc2)c(C)c1/C=N/NC(=O)c1cnccn1,3,10,-11,nt,8,-12,nt,nt
C[C@H](NC(=O)C1CCN(S(=O)(=O)c2ccccc2)CC1)C(=O)NCc1ccccn1,-4,-5,-1,nt,-6,-5,nt,nt
COCc1ccc(C(=O)N2CCCC(CNC(=O)c3ccc(F)cc3)C2)o1 (centres undefined),2,-4,-7,nt,2,5,nt,nt
Nc1cc(=O)[nH]c(SCC(=O)Nc2ccc(N3CCOCC3)cc2)n1,5,nt,9,nt,nt,7,nt,nt
CCOC(=O)c1c2ccc(OCC(=O)N/N=C/c3ccc(C)cc3)cc2n2ccccc12,62,2,114*,-1,-15,84*,79*,107*
N/C(=N\OC(=O)c1ccc2ccccc2c1)c1ccc(Br)cc1,1,-18,2,-4,-1,62*,47*,96*
S=C(Nc1ccccc1)Nc1nc2ccccc2n1CCOc1ccc(Cl)cc1,53,0,+,66*,-29,84*,41*,68*
COc1ccc(-c2cc3c(=O)n(CC(=O)NCc4ccc(C)cc4)ncn3n2)cc1,17,-1,13,nt,-2,95*,-8,nt
Cc1nc2c(C)cccc2cc1C(=O)N/N=C/c1ccc(C(=O)O)cc1,-7,-3,0,-7,-4,-15,nt,nt
COc1ccc(Cn2c(-c3ccc(C)cc3)c[n+]3ccccc23)cc1,93*,1,5,100*,?,62*,37,65*
CC1CN(C(=O)c2ccc(Cl)c(S(=O)(=O)NCc3ccco3)c2)CC(C)O1 (centres undefined),-5,nt,nt,nt,nt,-8,nt,nt
[O-]/C(=C(\C(=S)Nc1cccc2ccccc12)[n+]1cccc(CO)c1)c1ccc(Cl)s1,nt,nt,nt,11,nt,nt,nt,nt
O=C(N[C@H]1C/C=C\C[C@H](CC(=O)N(CCO)Cc2ccccc2)C(=O)NC[C@H](c2ccccc2)OC1=O)OCC1c2ccccc2-c2ccccc21,13,nt,nt,nt,nt,5,nt,nt
CC12CC(c3ccccc3O1)N(C(=O)c1ccco1)C(=S)N2c1ccc(F)cc1 (centres undefined),-1,-3,14,1,-1,51*,30,nt
c1ccc(Cn2nnnc2C(c2cccnc2)N2CCN(C3CCCCC3)CC2)cc1 (centres undefined),3,-9,-6,-8,-2,-2,nt,nt
COc1ccc(CC(=O)OCCc2cc3cc(OC)c(OC)cc3c(=O)o2)cc1,0,nt,19,nt,nt,13,nt,nt
CCOC(=O)C1=C(COCCN)NC(C)=C(C(=O)OC)C1c1ccccc1Cl (centres undefined),-3,2,11,nt,46,62*!,21,nt
COCCCN1CN(S(=O)(=O)c2cccs2)c2nc3ccccc3nc21,-4,-2,-14,nt,-10,-9,nt,nt
Cc1ccc(/C=C2\SC(=S)N(CCCC(=O)Nc3ccccn3)C2=O)cc1,-10,0,8,0,3,69*,68*,52*
